Experimental data published in ChEMBL document CHEMBL2163256, “6-(methylamino)hexane-1,2,3,4,5-pentanol 4-(((1S,2S)-1-hydroxy-2,3-dihydro-1H,1'H-[2,2-biinden]-2-yl)methyl)benzoate (PH46A): a novel small molecule with efficacy in murine models of colitis” (J Med Chem, 2012).
Active and inactive are the calls of the source. The calls are words filed in the database; no cut-off is given here.

How the values were obtained:
[1] = test system: Mus musculus; experiment: Antiinflammatory activity against DSS-induced colitis BALB/c mouse model assessed as decrease in disease activity index at 30 mg/kg, po qd for 7 days relative to vehicle-treated control; format: functional, organism-based; parameters: dose 30 mg/kg
Summary of the method: (§1)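 Female SPF BALB/c mice, 6−8 weeks old; colitis induced by 5% DSS in tap drinking water (renewed every second day) for 7 days. Daily oral dosing for 7 days as suspension/solution in 0.5% carboxymethyl cellulose/2% Tween 80. Daily body weight; DAI per mouse each day from weight loss, occult blood and stool consistency; colon length at autopsy. Mean ± SEM, n = 6−7.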

[2] = test system: Mus musculus; experiment: Antiinflammatory activity against DSS-induced colitis BALB/c mouse model assessed as decrease in disease activity index at 10 mg/kg, po qd for 7 days relative to vehicle-treated control; format: functional, organism-based; parameters: dose 10 mg/kg; summary of the method: as §1
[3] = test system: Mus musculus; experiment: Antiinflammatory activity against po dosed DSS-induced colitis BALB/c mouse model assessed as reduction in histological colon damage score administered daily once for 7 days measured on day 7; format: functional, organism-based
Summary of the method: (§2)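 After 7 days of 5% DSS with daily oral dosing, about 1 cm distal colon was fixed in 10% formaldehyde-saline, paraffin-embedded, cut into 5 μm serial sections and H&E-stained. Scoring covered cell infiltration (0−3) and extent of injury (0−3), done blinded by two independent observers.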

[4] = test system: Mus musculus; experiment: Antiinflammatory activity against DSS-induced colitis BALB/c mouse model assessed as reduction in IL1b level at 30 mg/kg, po qd for 7 days measured on day 7 relative to vehicle-treated control; format: functional, organism-based; parameters: dose 30 mg/kg
Summary of the method: (§3)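 DSS colitis in female BALB/c mice (5% DSS in drinking water, 7 days, daily oral dosing). At autopsy, colon remaining after histology sampling snap-frozen, stored at −20 °C, thawed, contents removed, chopped and homogenized; supernatant protein determined. IL1b, IL6 and TNFα in colon supernatant by sandwich ELISA, expressed as ng/mg. Mean ± SEM, n = 6−7.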

[5] = test system: Mus musculus; experiment: Antiinflammatory activity against po dosed DSS-induced colitis BALB/c mouse model assessed as reduction in IL1b level administered daily once for 7 days measured on day 7 relative to vehicle-treated control; format: functional, organism-based; summary of the method: as §3
[6] = test system: Mus musculus; experiment: Antiinflammatory activity against po dosed DSS-induced colitis BALB/c mouse model assessed as reduction in shortening of colon administered daily once for 7 days measured on day 7 relative to vehicle-treated control; format: functional, organism-based; summary of the method: as §1
[7] = test system: Mus musculus; experiment: Antiinflammatory activity against DSS-induced colitis BALB/c mouse model assessed as reduction in IL6 level at 30 mg/kg, po qd for 7 days measured on day 7 relative to vehicle-treated control; format: functional, organism-based; parameters: dose 30 mg/kg; summary of the method: as §3
[8] = test system: Mus musculus; experiment: Antiinflammatory activity against po dosed DSS-induced colitis BALB/c mouse model assessed as reduction in IL6 level administered daily once for 7 days measured on day 7 relative to vehicle-treated control; format: functional, organism-based; summary of the method: as §3
[9] = test system: Mus musculus; experiment: Antiinflammatory activity against DSS-induced colitis BALB/c mouse model assessed as increase in colon lenght at 30 mg/kg, po qd for 7 days relative to vehicle-treated control; format: functional, organism-based; parameters: dose 30 mg/kg; summary of the method: as §1
[10] = test system: Mus musculus; experiment: Antiinflammatory activity against po dosed DSS-induced colitis BALB/c mouse model assessed as reduction in TNFalpha level administered daily once for 7 days measured on day 7 relative to vehicle-treated control; format: functional, organism-based; summary of the method: as §3
[11] = test system: Mus musculus; experiment: Antiinflammatory activity against DSS-induced colitis BALB/c mouse model assessed as increase in colon lenght at 10 mg/kg, po qd for 7 days relative to vehicle-treated control; format: functional, organism-based; parameters: dose 10 mg/kg; summary of the method: as §1
[12] = test system: Mus musculus; experiment: Antiinflammatory activity in IL-10 -/- BALB/c mouse assessed as prevention of rectal prolapse at 300 mg/kg, po administered as divided dose 3 times a week for 9 weeks relative to vehicle-treated control; format: functional, organism-based; parameters: dose 300 mg/kg
Summary of the method: (§4)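 IL-10−/− BALB/c-background mice, bred SPF, treated from 6−8 weeks of age by oral gavage of 300 mg/kg/week in distilled water (vehicle), Mon/Wed/Fri, for 9 weeks. Weight, rectal bleeding and prolapse monitored. At 9 weeks serum SAA was measured by sandwich ELISA. Proximal colon (1 cm) was fixed, H&E-stained and scored blinded by two observers (maximum 4). n = 9 vehicle, 11 treated; Student's t test.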

[13] = test system: Mus musculus; experiment: Antiinflammatory activity in IL-10 -/- BALB/c mouse assessed as prevention of weight loss at 300 mg/kg, po administered as divided dose 3 times a week for 9 weeks relative to vehicle-treated control; format: functional, organism-based; parameters: dose 300 mg/kg; summary of the method: as §4
[14] = test system: Mus musculus; experiment: Antiinflammatory activity against po dosed DSS-induced colitis BALB/c mouse model assessed as decrease in disease activity index administered daily once for 7 days measured on day 7 relative to vehicle-treated control; format: functional, organism-based; summary of the method: as §1
[15] = test system: Mus musculus; experiment: Antiinflammatory activity against DSS-induced colitis BALB/c mouse model assessed as prevention of body weight loss at 10 mg/kg, po qd for 7 days relative to vehicle-treated control; format: functional, organism-based; parameters: dose 10 mg/kg; summary of the method: as §1
[16] = test system: Mus musculus; experiment: Antiinflammatory activity against DSS-induced colitis BALB/c mouse model assessed as reduction in TNFalpha level at 30 mg/kg, po qd for 7 days measured on day 7 relative to vehicle-treated control; format: functional, organism-based; parameters: dose 30 mg/kg; summary of the method: as §3
[17] = test system: Mus musculus; experiment: Antiinflammatory activity in IL-10 -/- BALB/c mouse assessed as prevention of rectal bleeding at 300 mg/kg, po administered as divided dose 3 times a week for 9 weeks relative to vehicle-treated control; format: functional, organism-based; parameters: dose 300 mg/kg; summary of the method: as §4
[18] = test system: Mus musculus; experiment: Antiinflammatory activity in IL-10 -/- BALB/c mouse assessed as reduction in histological colon damage score at 300 mg/kg, po administered as divided dose 3 times a week for 9 weeks relative to vehicle-treated control; format: functional, organism-based; parameters: dose 300 mg/kg; summary of the method: as §4
[19] = test system: Mus musculus; experiment: Antiinflammatory activity against DSS-induced colitis BALB/c mouse model assessed as prevention of body weigth loss at 10 mg/kg, po qd for 7 days measured on day 7 relative to vehicle-treated control; format: functional; summary of the method: as §1
[20] = test system: Mus musculus; experiment: Antiinflammatory activity against DSS-induced colitis BALB/c mouse model assessed as decrease in disease activity index at 10 mg/kg, po qd for 7 days measured on day 7 relative to vehicle-treated control; format: functional; parameters: scale not given: the % may be the effect or the level left; summary of the method: as §1
[21] = test system: Mus musculus; experiment: Antiinflammatory activity against DSS-induced colitis BALB/c mouse model assessed as decrease in myeloperoxidative activity at 30 mg/kg, po qd for 7 days measured on day 7 relative to vehicle-treated control; format: functional; parameters: scale not given: the % may be the effect or the level left
Summary of the method: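 In the 7-day 5% DSS BALB/c colitis model with daily oral dosing, colon MPO was measured in homogenized snap-frozen colon supernatant (protein determined) by a standard method.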

[22] = test system: Mus musculus; experiment: Antiinflammatory activity against DSS-induced colitis BALB/c mouse model assessed as prevention of body weigth loss at 30 mg/kg, po qd for 7 days measured on day 7 relative to vehicle-treated control; format: functional; summary of the method: as §1
[23] = test system: Mus musculus; experiment: Antiinflammatory activity in IL-10 -/- BALB/c mouse assessed as decrease in serum SAA level at 300 mg/kg, po administered as divided dose 3 times a week for 9 weeks (reference value: 468.9 +/- 38.37 ug/ml); format: functional; summary of the method: as §4
[24] = test system: Mus musculus; experiment: Antiinflammatory activity against DSS-induced colitis BALB/c mouse model assessed as decrease in disease activity index at 30 mg/kg, po qd for 7 days measured on day 7 relative to vehicle-treated control; format: functional; parameters: scale not given: the % may be the effect or the level left; summary of the method: as §1
[25] = test system: Mus musculus; experiment: Antiinflammatory activity against DSS-induced colitis BALB/c mouse model assessed as reduction in histological colon damage score at 30 mg/kg, po qd for 7 days measured on day 7 relative to vehicle-treated control; format: functional; parameters: scale not given: the % may be the effect or the level left; summary of the method: as §2
[26] = test system: Mus musculus; experiment: Antiinflammatory activity against DSS-induced colitis BALB/c mouse model assessed as decrease in disease activity index at 3 mg/kg, po qd for 7 days measured on day 7 relative to vehicle-treated control; format: functional; parameters: scale not given: the % may be the effect or the level left; summary of the method: as §1
[27] = test system: Mus musculus; experiment: Antiinflammatory activity against DSS-induced colitis BALB/c mouse model assessed as reduction in shortening of colon at 30 mg/kg, po qd for 7 days measured on day 7 relative to vehicle-treated control; format: functional; parameters: scale not given: the % may be the effect or the level left; summary of the method: as §1
[28] = test system: Mus musculus; experiment: Toxicity in DSS-induced colitis BALB/c mouse model assessed as overt reactions at 30 mg/kg, po qd for 7 days relative to vehicle-treated control; format: organism-based; parameters: dose 30 mg/kg, route oral; conditions: in vivo, 168 h

`O=C(O)c1ccc(C[C@@]2(C3=Cc4ccccc4C3)Cc3ccccc3[C@H]2O)cc1` [listing 1 of 2 here] was tested, and the Activity [1] was “Active”, the Activity [2] was “Active” and the Activity [3] was “Dose-dependent effect”. The Activity [4] was “Active”, the Activity [5] was “Dose-dependent effect” and the Activity [6] was “Dose-dependent effect”. For the same molecule, the Activity [7] was “Active”, the Activity [8] was “Dose-dependent effect” and the Activity [9] was “Active”. The Activity [10] was “Dose-dependent effect”, the Activity [11] was “Active” and the Activity [12] was “inactive”. The Activity [13] was “inactive”, the Activity [14] was “Dose-dependent effect” and the Activity [15] was “Active”. For the same molecule, the Activity [16] was “Active”, the Activity [17] was “inactive” and the Activity [18] was “Active”.

`CNC[C@H](O)[C@@H](O)[C@H](O)[C@H](O)CO.O=C(O)c1ccc(C[C@@]2(C3=Cc4ccccc4C3)Cc3ccccc3[C@H]2O)cc1` showed an Activity [19] of 12.8%, an Activity [20] of 54% and an Activity [21] of 63%. The Activity [22] was 6.2%, the Activity [23] was 342.7 µg/mL and the Activity [24] was 80%. The Activity [25] was greater than 75%, the Activity [26] was 24% and the Activity [27] was 76%.

In the case of `O=C(O)c1ccc(C[C@@]2(C3=Cc4ccccc4C3)Cc3ccccc3[C@H]2O)cc1` [listing 2 of 2 here], the Activity [28] was “Non-toxic”.

In the case of `O=C(O)c1ccc(C[C@@]2(C3=Cc4ccccc4C3)Cc3ccccc3[C@@H]2O)cc1`, the Activity [1] was “inactive”, the Activity [9] was “Active” and the Activity [28] was “Non-toxic”.
